Experimental findings from ChEMBL document CHEMBL1126125, “Synthesis and antibacterial activity of 1-(substituted pyrrolyl)-7-(substituted amino)-6-fluoro-1,4-dihydro-4-oxo-3- quinolinecarboxylic acids” (1992) are described below.

Broadly, the MIC is the lowest concentration that inhibits growth of the organism.

One assay relates to Escherichia coli. Description: In vitro antibacterial activity against Escherichia coli ATCC 25922. The assay is classed as functional. Put shortly:
(§1)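 Agar dilution MIC. Organisms grown overnight in brain-heart infusion broth at 37 °C. Compound stock of 5 mg/mL serially diluted two-fold in BHI agar, giving final test concentrations of 200 to […] μg/mL. Plates incubated 24 h at 37 °C. MIC read as the lowest concentration that inhibited visible growth.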

For a further assay, the system named is Staphylococcus aureus. As to the kind of experiment: In vitro antibacterial activity against Staphylococcus aureus ATCC 6538p. The assay is classed as functional. Put shortly:
as §1

≈ marks a conversion by molar mass, not a printed value.

On to `Cn1cc(-n2cc(C(=O)O)c(=O)c3cc(F)c(Cl)cc32)c([N+](=O)[O-])c1`, for which the minimal inhibitory concentration (MIC) in the assay on Escherichia coli and in the assay with Staphylococcus aureus was 100 µg/mL (≈ 273 µM) in each case.
Turning to `CN1CCN(c2cc3c(cc2F)c(=O)c(C(=O)O)cn3-c2ccc(F)cc2)CC1` [DIFLOXACIN], the minimal inhibitory concentration (MIC) against Escherichia coli was found to be 0.39 µg/mL (≈ 0.976 µM); in the assay with Staphylococcus aureus, 0.195 µg/mL (≈ 0.488 µM).
For `O=C(O)c1cn(-c2ccc([N+](=O)[O-])cc2)c2cc(N3CCCC3)c(F)cc2c1=O`, in that order: more than 100 µg/mL and more than 100 µg/mL.
For the compound `CC1CCCN(c2cc3c(cc2F)c(=O)c(C(=O)O)cn3-c2cc([N+](=O)[O-])cn2C)C1` (stereo not drawn), the figures for the MIC against Escherichia coli and in the assay with Staphylococcus aureus were 100 µg/mL (≈ 233 µM) and 3.12 µg/mL (≈ 7.29 µM), respectively.
As for `CN1CCN(c2cc3c(cc2F)c(=O)c(C(=O)O)cn3-c2cc([N+](=O)[O-])cn2C)CC1`, the MIC in the assay on Escherichia coli turned out to be 3.12 µg/mL (≈ 7.28 µM); in the assay on Staphylococcus aureus, 6.25 µg/mL (≈ 14.6 µM).
The corresponding values for `Cn1cc(-n2cc(C(=O)O)c(=O)c3cc(F)c(N4CCCC4)cc32)c([N+](=O)[O-])c1` are more than 100 µg/mL and more than 100 µg/mL.
For `Cn1cc([N+](=O)[O-])cc1-n1cc(C(=O)O)c(=O)c2cc(F)c(N3CCCC3)cc21`, in that order: 12.5 µg/mL (≈ 31.2 µM) and 0.78 µg/mL (≈ 1.95 µM).
For `Cn1cc(-n2cc(C(=O)O)c(=O)c3cc(F)c(N4CCCNCC4)cc32)c([N+](=O)[O-])c1`, in that order: 100 µg/mL (≈ 233 µM) and 100 µg/mL (≈ 233 µM).
In the case of `CN1CCN(c2cc3c(cc2F)c(=O)c(C(=O)O)cn3-c2cn(C)cc2[N+](=O)[O-])CC1`, the MIC against Escherichia coli and in the assay with Staphylococcus aureus was 100 µg/mL (≈ 233 µM) each time.
In the case of `Cn1cc(-n2cc(C(=O)O)c(=O)c3cc(F)c(N4CCCCC4)cc32)c([N+](=O)[O-])c1`, the MIC was 100 µg/mL (≈ 241 µM) against Escherichia coli and 50 µg/mL (≈ 121 µM) against Staphylococcus aureus.
Take `CC1CCCN(c2cc3c(cc2F)c(=O)c(C(=O)O)cn3-c2ccc([N+](=O)[O-])cc2)C1` (stereo not drawn): the MIC in the assay on Escherichia coli and in the assay with Staphylococcus aureus was more than 100 µg/mL in each case.
Take `O=C(O)c1cn(-c2ccc([N+](=O)[O-])cc2)c2cc(Cl)c(F)cc2c1=O`: the figures for the minimum inhibitory concentration (MIC) with Escherichia coli and against Staphylococcus aureus were 12.5 µg/mL (≈ 34.5 µM) and 6.25 µg/mL (≈ 17.2 µM), respectively.
For `CC1CN(c2cc3c(cc2F)c(=O)c(C(=O)O)cn3-c2cn(C)cc2[N+](=O)[O-])CCN1` (stereo not drawn), in that order: 100 µg/mL (≈ 233 µM) and 100 µg/mL (≈ 233 µM).
The corresponding values for `Cn1cc([N+](=O)[O-])cc1-n1cc(C(=O)O)c(=O)c2cc(F)c(Cl)cc21` are 100 µg/mL (≈ 273 µM) and 50 µg/mL (≈ 137 µM).
For `CC1CCCN(c2cc3c(cc2F)c(=O)c(C(=O)O)cn3-c2cn(C)cc2[N+](=O)[O-])C1` (stereo not drawn), in that order: more than 100 µg/mL and 25 µg/mL (≈ 58.4 µM).
In the case of `Cn1cc(-n2cc(C(=O)O)c(=O)c3cc(F)c(N4CCNCC4)cc32)c([N+](=O)[O-])c1`, the minimum inhibitory concentration (MIC) against Escherichia coli and in the assay with Staphylococcus aureus was 100 µg/mL (≈ 241 µM) in each case.
On to `CC1CCN(c2cc3c(cc2F)c(=O)c(C(=O)O)cn3-c2cn(C)cc2[N+](=O)[O-])CC1`, for which the MIC against Escherichia coli is more than 100 µg/mL; against Staphylococcus aureus, 12.5 µg/mL (≈ 29.2 µM).
For `Cn1cc(N)c(-n2cc(C(=O)O)c(=O)c3cc(F)c(N4CCNCC4)cc32)c1`, in that order: 50 µg/mL (≈ 130 µM) and 100 µg/mL (≈ 259 µM).
The corresponding values for `CN1CCN(c2cc3c(cc2F)c(=O)c(C(=O)O)cn3-c2ccc([N+](=O)[O-])cc2)CC1` are 12.5 µg/mL (≈ 29.3 µM) and 25 µg/mL (≈ 58.6 µM).
